Screening data as filed in PubChem BioAssay.
UPR XBP1 act – adaptive UPR (XBP1) activation. CHO-XBP1 luciferase reporter, IRE1-XBP1 UPR activation, luminescence; percent of tunicamycin response, DMSO as zero. activation, % at 20 µM. 330,000 compounds, 0.33% hits;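 active = versus positive control, 20 µM dose yields 30% or more activation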;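 note: 100% = tunicamycin at 10 µg/mL and 0% = DMSO only wells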
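Signal: luciferase luminescence; Assay system: CHO-XBP1 luciferase reporter cells; Amount: one thousand reporter cells per well; Dosing: 20 µM single concentration, DMSO 1%; Benchmarks: high control tunicamycin 10 µg/mL final, low control DMSO vehicle only; Schedule: 6 h compound exposure at 37 °C, 5% CO2; Evaluation: percent activation relative to tunicamycin reference.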
V-ATPase pH – alters yeast V-ATPase proton transport | 350,000 compounds, 0.37% hits | response, % at 10 µM | S. cerevisiae, pHLuorin cytosolic pH fluorescence; in the data active = response mostly above about 7.3%, no sharp cut-off; inactive = mostly below about 5.4%; note: actives read high
CHOP inh – inhibitors of CHOP induction in ER stress response. CHO-K1 CHOP-promoter luciferase, tunicamycin-induced, 15-18 h. inhibition, % at 10 µM. 220,000 compounds, 3.8% hits. AID 2732;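 active = compounds that reduced the stress-induced luciferase reporter signal by more than about 70% of percent inhibition, limit read from the data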;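 note: 0% = tunicamycin plus vehicle and 100% = wells without tunicamycin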
UPR CHOP act – apoptotic UPR (CHOP) activation; CHO-CHOP luciferase reporter, luminescence; percent of tunicamycin response over DMSO baseline; activation, % at 10 µM; 330,000 compounds, 0.34% hits; AID 449763;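 active = at 10 µM dose, activation of 40% or more, normalized to positive control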;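 note: 100% = tunicamycin at 10 µg/mL and 0% = DMSO alone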
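measured by = luciferase luminescence | assay system = CHO-CHOP cells, stable luciferase reporter of PERK-eIF2a-CHOP signalling | amount = 500 reporter cells seeded per well | timing = 6 h compound exposure at 37 °C after overnight seeding | controls = positive tunicamycin 10 µg/mL, negative DMSO alone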
TbMetRS inhib – Trypanosoma brucei MetRS inhibition | purified T. brucei MetRS, ATP depletion, Kinase-Glo luminescence | inhibition, % at 11.9 µM | 360,000 compounds, 0.4% hits | AID 624268;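 active = inhibition above a per-plate cutoff of the control wells' mean inhibition plus 3 SD, cut at about 5.5% in these data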;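 note: 0% = DMSO wells median and 100% = median of wells with control inhibitor compound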
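technique = Kinase-Glo luminescence, ATP depletion format | system = purified MetRS (methionyl-tRNA synthetase) enzyme from Trypanosoma brucei | timing = 15 min preincubation, 2 h reaction, all 25 °C | evaluation = percent inhibition versus plate control medians | dosing = single dose, 11.9 µM final nominal, 0.9% final DMSO | also added = substrates ATP, L-methionine and bulk Escherichia coli tRNA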
Starred values were filed as active, the others as inactive; . = no result given. Shown is part of a subset that was picked to be rich in hits.

SMILES | UPR XBP1 act | V-ATPase pH | CHOP inh | UPR CHOP act | TbMetRS inhib
CCN(CC)Cc1nc2c(c(=O)[nH]1)C1(CCCC1)Cc1ccccc1-2 | -1.3 | -1.2 | 84.3* | -1.0 | 0.6
CN1CCN(c2ccccc2NC(=O)c2ccc(-c3cccc(Cl)c3)o2)CC1 | 4.7 | -1.2 | . | 0.2 | -0.3
O=c1[nH][nH]c2c1C(c1ccc(Cl)c(Cl)c1)OC(CCc1ccccc1)C2 (stereo not drawn) | . | . | . | . | -0.4
NCC(O)C1CCCCCCC1 (stereo not drawn) | . | . | 3.5 | . | .
C=CCOc1ccc(CNc2ccc(NC(=O)CC(C)C)cc2)cc1OC | -0.4 | 10.2 | 17.9 | 13.6 | -0.8
CC(C)(C)NC(=O)NC(=O)COC(=O)c1ccc(OC(F)(F)F)cc1 | -0.9 | 1.9 | 81.0* | 2.9 | 0.0
Cc1ccc(C(=O)CSc2nnc(-c3c[nH]c4ccccc34)o2)cc1 | 3.6 | -0.1 | 94.8* | -2.6 | 0.6
CC(C)(CO)NCc1ccccc1OCC(=O)Nc1ccccc1 | -0.3 | 2.9 | 6.0 | 0.4 | -1.0
O=C(CSc1ccc(Cl)cc1)N1CCN(c2ccc([N+](=O)[O-])cc2Cl)CC1 | -2.2 | 1.5 | 78.1* | 2.2 | 0.3
N#Cc1ncc(-c2ccc3c(c2)OCCOCCOCCOCCOCCO3)nc1C#N | -3.3 | 1.7 | 105.5* | -3.9 | 0.0
Cc1ccc(-c2cc(N)n[nH]2)cc1 | 0.5 | 1.7 | 7.7 | -0.7 | -0.9
O=c1[nH]c2ccc(Cl)cc2c(-c2ccccc2)c1CN1CCOCC1 | -1.2 | -4.5 | -3.7 | -0.2 | -0.4
COc1ccc(C(C)=O)cc1COC(=O)CSCC(=O)Nc1ccc(C)cc1 | -1.2 | -2.1 | . | -0.6 | -0.4
COc1ccc2c(c1)cc(C)c1nnc(SCC(=O)N(C)c3nc(-c4ccccc4)cs3)n12 | -0.2 | -5.0 | 94.0* | -2.7 | -0.6
O=C(c1ccco1)N1CCCN(Cc2nc(-c3cccs3)no2)CC1 | -1.5 | -2.2 | 9.3 | -0.8 | -1.2
O=C(OCc1cn([C@@H]2C[C@H](c3ccccc3)N(C(=O)C3CCCCC3)C[C@H]2O)nn1)c1ccccc1 | . | -0.8 | . | . | -0.8
COC(=O)c1cnc(Nc2nc(CN)cs2)nc1C(F)(F)F | . | . | . | . | 0.3
CCN(CC)S(=O)(=O)c1cccc(C(=O)OCC(=O)c2ccc3c(c2)OCCO3)c1 | -1.1 | 0.9 | 18.4 | 1.5 | -0.2
CCn1c(=O)[nH]c2cc(C(=O)Nc3cc(C)cc(C)c3)ccc2c1=O | 1.9 | -2.4 | 88.7* | 0.6 | -0.3
O=[N+]([O-])/C=C/c1c(OCc2ccccc2)ccc2ccccc12 | -4.9 | 4.2 | 110.3* | -0.3 | -0.3
Cc1ccc(-c2[nH]ncc2/C=C(\C#N)C(=O)NC2CCCCC2)cc1 | 0.1 | 0.2 | 71.6* | -0.2 | -0.7
CC(C)Oc1ccccc1/C=N/Nc1ccccc1[N+](=O)[O-] | -2.0 | -1.2 | 75.9* | 1.4 | -1.8
CC(=O)Nc1cccc(CCc2nc3ccccc3[nH]2)c1 | -1.6 | -4.3 | . | 0.7 | 0.1
COc1ccc(-n2c(N)c(C(=O)NCc3ccco3)c3nc4ccccc4nc32)cc1 | -1.0 | -3.3 | -10.0 | 4.0 | -1.4
CCOC(=O)N1CCN(C(=O)C(=O)Nc2sc3c(c2C(=O)O)CC(C)(C)OC3)CC1 | -3.9 | -1.0 | . | -1.1 | -0.7
SMILES | UPR XBP1 act | V-ATPase pH | CHOP inh | UPR CHOP act | TbMetRS inhib
COc1cc(/C=C2\SC(=O)N(CCN)C2=O)ccc1OS(=O)(=O)c1cc(C)ccc1C | . | -2.1 | 93.0* | . | -1.3
CC1CCc2nc(NC(=O)c3ccco3)sc2C1 (stereo not drawn) | -6.9 | 1.1 | 70.6* | -7.0 | -2.1
CC(C)Cc1nc(N2CCN(C(=O)c3ccccc3)CC2)c(C#N)c2c1CCC2 | 0.2 | 1.1 | 79.7* | 0.0 | -0.3
CC(=O)Nc1ccc(S(=O)(=O)N(C)c2ccc(OCC(=O)NCCc3ccccc3F)cc2)cc1 | . | -3.4 | . | . | -0.2
O=C(COc1ccc(Br)cc1)Nc1ccccc1N1CCCC1 | -2.2 | -5.4 | 70.2* | -0.3 | -0.6
O=C(CSc1nc(-c2ccco2)cc(C(F)(F)F)n1)NCCc1ccccc1 | -3.6 | 4.0 | 57.3 | -0.5 | -1.4
Cc1ccc([N+](=O)[O-])cc1N=Nc1c(-c2ccc([N+](=O)[O-])cc2)[nH]n(C(N)=S)c1=O | . | 5.5 | 78.4* | . | -0.7
Clc1cccc(NCc2nnc(SCc3ccccc3)o2)c1 | 2.3 | -2.9 | 70.8* | -0.7 | -0.3
CCOC(=O)c1sc(Nc2nc3cc4c(cc3s2)OCO4)cc1C | 3.7 | -0.6 | 98.1* | 4.5 | -0.5
COc1ccc(N2CCN(C(=O)CN(c3ccc(OC)cc3)S(=O)(=O)c3ccccc3)CC2)cc1 | -4.0 | 4.8 | . | 0.8 | -0.1
Cc1cc(C)cc(N(CC(=O)NC2CCCC2)C(=O)CCC(=O)Nc2nc(C)cs2)c1 | -7.0 | 0.6 | . | 1.0 | -0.5
Cc1ccc2[nH]c(=O)c(C(c3nnnn3Cc3ccccc3)N3CCc4ccccc43)cc2c1 (stereo not drawn) | -3.2 | -1.0 | 70.4* | 0.6 | 0.3
CCOc1ccc2nc(NC(=O)c3ccccn3)sc2c1 | -6.6 | -2.0 | 34.0 | 13.7 | -1.9
Cc1cc(C)cc(C(=O)NC(=S)Nc2ccc(-c3cc4ccccc4oc3=O)cc2)c1 | 0.7 | -1.4 | 67.4 | 2.5 | 0.3
Brc1ccc(N/N=C(/N=Nc2nn[nH]n2)c2ccccc2)cc1 | -1.6 | -0.5 | 70.8* | -3.4 | -0.6
O=[N+]([O-])c1cccc(-c2nc(-c3cccs3)c(-c3cccs3)[nH]2)c1 | 3.2 | -6.1 | 46.4 | 3.4 | -0.7
CCOC(=O)c1ccc(N2C(=O)c3n[nH]c(-c4ccco4)c3C2c2cccc([N+](=O)[O-])c2)cc1 (stereo not drawn) | 0.8 | -0.6 | 70.8* | 1.6 | -0.3
O=S(Cc1ccccc1)CC(O)(c1ccc(Cl)cc1)c1ccc(Cl)cc1 (stereo not drawn) | 0.0 | -7.1 | 84.8* | 0.1 | 0.1
COc1ccc(S(=O)(=O)N2CCN(CC(=O)NC(C)c3cccs3)CC2)cc1 (stereo not drawn) | . | -0.4 | . | . | -0.3
O=C1C2ON(c3ccccc3)C(c3ccccc3F)C2C(=O)N1c1ccccc1 (stereo not drawn) | 2.3 | 4.5 | 80.1* | -1.2 | -0.5
COc1ccc(CNCc2cc3c(C(C)(C)C)nn(-c4ccccc4)c3[nH]c2=O)cc1 | 2.6 | -2.5 | -7.9 | -0.9 | -1.5
Cc1cc(OCC(=O)OCC(=O)N2CCCc3ccccc32)ccc1Cl | . | . | . | . | -0.2
CCOC(=O)C1=CCN(S(=O)(=O)c2ccccc2C)C1c1cccc(Cl)c1 (stereo not drawn) | . | . | . | . | 0.2
CCCCN1C(=O)C2Cc3c([nH]c4ccccc34)CN2C1=S (stereo not drawn) | -2.2 | 2.7 | 79.5* | 0.3 | 0.6
COc1ccc(/C=C/c2nc3ccccc3n2C)cc1 | -6.2 | 3.8 | 81.1* | -9.6 | -3.7
CN(C)CCCNc1nc(-c2ccccc2)c2c(c1C#N)CC(C)(C)OC2 | -1.9 | -3.8 | 3.7 | 2.3 | -0.3
CCNC(=O)C1CCCN(C(=O)c2ccc(C#N)cc2)CC1 (stereo not drawn) | . | . | . | . | -0.1
COc1cccc(-c2cc(C(=O)N3CCCc4ccccc43)no2)c1 | 2.0 | -3.2 | 73.1* | 3.5 | 0.1
Cc1ccccc1OCC(=O)NC1=NCCS1 | -0.5 | 16.6* | 16.4 | 8.8 | 0.2
